Assay results pooled from the literature.
ST14: Suppressor of tumorigenicity 14 protein (ST14, Homo sapiens, UniProt Q9Y5Y6)
CDK2 with cyclin A2: Cyclin-dependent kinase 2, with cyclin A2 (CDK2, Homo sapiens, UniProt P24941)
FLT4: Vascular endothelial growth factor receptor 3 (FLT4, Homo sapiens, UniProt P35916)

Compound | target | assay | conditions | quantity | value
C=CCCCCCC(C)(NC(=O)[C@H](Cc1cscn1)NC(=O)CCc1ccccc1)C(=O)N[C@@H](CCCNC(=N)N)C(=O)c1nc2ccccc2s1 (stereo partly shown) | ST14 | enzyme activity, inhibitor | 0.1 µM | remaining activity | 89%
Cc1cc([C@@H](C)Nc2ccccc2C(=O)O)c2nc(N3CCC(F)(F)CC3)c(C#N)c(=O)n2c1 | Angiopoietin-1 receptor (TEK, Homo sapiens, UniProt Q02763) | binding, competition with immobilised ligand | 10 µM | remaining binding | 100%
CNC(=O)c1cc(Oc2ccc(NC(=O)Nc3ccc(Cl)c(C(F)(F)F)c3)cc2)ccn1 | CDK2 with cyclin A2 | enzyme activity, inhibitor | 0.1 µM | inhibition | 58.2%
N=C(N)NCCC[C@H](NC(=O)C1(NC(=O)[C@H](Cc2cscn2)NC(=O)CCc2ccccc2)CC1)C(=O)c1nc2ccccc2s1 | ST14 | enzyme activity, inhibitor | 0.1 µM | remaining activity | 19%
C=CC(=O)N1CCC(COCC(=O)N2CCN(c3nc(-c4cnc(N)nc4C(F)F)nc(N4CCOC[C@@H]4C)n3)CC2)CC1 | FLT4 | binding, competition with immobilised ligand | 1 µM | remaining binding | 83%
CNc1ncc2c(/C=C/C(=O)N3CCC(OC)CC3)nn(Cc3cccc(C(F)(F)F)c3)c2n1 | Cyclin-dependent kinase 8, with cyclin C (CDK8, Homo sapiens, UniProt P49336) | enzyme activity, inhibitor, radiometric | 1 µM | remaining activity | 105%
CC(=O)Nc1c(N)nc(SCC(=O)NN)[nH]c1=O | CDK2 with cyclin A2 | enzyme activity, inhibitor | 10 nM | inhibition | 22.9%
N=C(N)NCCC[C@H](NC(=O)[C@H](Cc1ccccc1I)NC(=O)[C@H](Cc1cscn1)NC(=O)CCc1ccccc1)C(=O)c1nc2ccccc2s1 | ST14 | enzyme activity, inhibitor | 0.1 µM | remaining activity | 90%
CC(=O)Nc1c(N)nc(SCC(=O)N/N=C/c2ccc([N+](=O)[O-])cc2)[nH]c1=O | CDK2 with cyclin A2 | enzyme activity, inhibitor | 0.5 µM | inhibition | 51.5%
COc1cc(-c2cncc3c2CN(C)Cc2cc(N4CCNCC4)ccc2-3)cc(OC)c1OC | FLT4 | enzyme activity, inhibitor | 1 µM | remaining activity | 86%
